OX1R antag-1 – antagonists of human orexin 1 receptor | O43613 | CHO/OX1R cells, Fluo-8 calcium fluorescence, orexin A | inhibition, % at 5 µM | hit rate 0.43% among 330,000;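 active = inhibition above its plate's threshold, mean inhibition of all tested compounds on the plate plus 3 SD, cut at about 37% in these data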;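 note: 0% = orexin A challenge wells and 100% = SB-334867-A antagonist wells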
Target sequence (O43613 whole entry, looked up): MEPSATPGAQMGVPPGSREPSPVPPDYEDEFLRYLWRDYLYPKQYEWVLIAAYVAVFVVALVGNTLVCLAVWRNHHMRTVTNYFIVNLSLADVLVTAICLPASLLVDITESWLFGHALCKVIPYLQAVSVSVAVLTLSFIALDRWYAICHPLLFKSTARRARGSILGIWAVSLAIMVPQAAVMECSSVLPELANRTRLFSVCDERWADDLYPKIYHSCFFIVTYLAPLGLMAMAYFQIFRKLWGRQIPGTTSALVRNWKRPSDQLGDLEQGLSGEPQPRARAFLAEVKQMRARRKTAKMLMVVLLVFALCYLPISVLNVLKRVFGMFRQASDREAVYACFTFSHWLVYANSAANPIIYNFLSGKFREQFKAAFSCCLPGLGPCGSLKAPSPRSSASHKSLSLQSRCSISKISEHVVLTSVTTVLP
TAAR1 antagonist – antagonists of human TAAR1. hit rate 1.5% among 360,000. inhibition, % at 3 µM. CHO RD-HGA16 TAAR1, Fluo-8 calcium fluorescence, antagonist;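 active = inhibition above a per-plate cutoff, the mean inhibition of test compounds on that plate plus 3 SD, cut at about 49% in these data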;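 note: 0% = DMSO plus EC80 beta-PEA response and 100% = DMSO alone without agonist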
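System: RD-HGA16 CHO cells with stable hTAAR1 and Gα16 | Probe or stimulus: EC80 β-phenethylamine stimulus | Dosing: 3 µM, single point | Times: Dye loading 75 min at 37 °C, then 30 min room temperature | Measured by: Fluo-8 calcium-sensitive fluorescence | Read-out basis: % inhibition of agonist calcium response | Replicates: n of 1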
OX1R antag-2 – blocks the human orexin 1 receptor | OX1R-expressing cells, FRET antagonist read-out | inhibition, % at 6.6 µM | hit rate 1.8% among 330,000; in the data active = inhibition mostly above about 38%, no sharp cut-off; inactive = mostly below about 40%;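 note: 0% = agonist challenge alone and 100% = reference antagonist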
GPR7 antagonist – blocks human GPR7 receptor signaling | P48145 | GPR7-expressing cells, fluorescence antagonist assay | inhibition, % at 4.4 µM | hit rate 1.1% among 290,000; in the data active = inhibition above about 16%, passing the limit was not always enough;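 note: cells stimulated with the agonist NPW; 0% = agonist with vehicle and 100% = vehicle without agonist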
TAAR1 ag – agonists of human TAAR1; activation, % at 3 µM; hit rate 0.99% among 360,000; Q96RJ0; CHO RD-HGA16 TAAR1, Fluo-8 calcium fluorescence; vehicle wells 0%, saturating PEA agonist 100%;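 active = activation above the mean activation of all test compounds in the run plus 3 SD, cut at about 38% in these data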
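Benchmarks: low control DMSO, high control PEA (EC100); System: CHO RD-HGA16 cells carrying human TAAR1 plus Gα16; Detection: Fluo-8 fluorescence, 5 s baseline then 140 s kinetic read; Schedule: 17-24 h plating, Fluo-8 75 min 37 °C, 30 min RT; Read-out basis: % activation from peak over basal fluorescence ratio, DMSO-to-PEA scaled.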
CHO parental Ca – counter-screen for OX1R antagonists: effect in parental CHO cells; parental CHO-K1, ATP-induced calcium, Fluo-8 fluorescence; hit rate 0.63% among 330,000; inhibition, % at 5.6 µM; AID 463079;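 active = inhibition above that plate's mean sample inhibition plus 3 SD, cut at about 26% in these data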;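 note: 0% = ATP-challenged DMSO wells and 100% = DMSO wells without ATP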
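Assay system – parental CHO cells · Reagent – ATP stimulus · Detection – intracellular calcium via Fluo-8 no-wash fluorescent dye · Evaluation – percent inhibition of ATP-evoked calcium rise, normalized to controls · Controls – ATP wells versus no-ATP DMSO wells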
GPR7 antag cf – human GPR7 antagonism, confirmation assay; shares compounds with GPR7 antagonist; GPR7-expressing cells, calcium fluorescence antagonist mode; inhibition, % at 4.4 µM; hit rate 52% among 2,400; AID 1952; in the data active = inhibition above about 24%;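 note: stimulated with the GPR7 agonist NPW; 0% = agonist plus vehicle and 100% = vehicle alone without agonist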
MCHR1 antagonist – counter-screen for GPR7 antagonists: antagonists of human MCHR1; shares compounds with GPR7 antagonist; MCHR1-expressing cells, fluorescence antagonist assay; inhibition, % at 4.4 µM; hit rate 62% among 2,400;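 note: 0% = vehicle with agonist and 100% = vehicle without agonist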
OX1R Fluo8 conf – OX1R (human) antagonism, confirmed; shares compounds with OX1R antag-1; CHO/OX1R cells, orexin A calcium Fluo-8 fluorescence; inhibition, % at 5 µM; hit rate 38% among 1,100; AID 492963; in the data active = inhibition above about 29%;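 note: 0% = agonist challenge alone and 100% = reference antagonist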
CHO Ca triplic – counter-screen for OX1R antagonists: effect in parental CHO cells; shares compounds with OX1R antag-1; parental CHO-K1, ATP-induced calcium, Fluo-8 fluorescence; inhibition, % at 5.6 µM; hit rate 9.3% among 1,100;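 active = inhibition above a per-plate limit, the mean inhibition of that plate's test compounds plus 3 SD, cut at about 25% in these data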;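 note: 0% = ATP challenge with DMSO and 100% = DMSO without ATP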
nonsel antag count – nonselective antagonism, TAAR1 counter-screen; shares compounds with TAAR1 antagonist; counterscreen cell line, calcium fluorescence, antagonist mode; inhibition, % at 3 µM; hit rate 77% among 2,400; AID 651780;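 note: CHO-Ga16 host cells stimulated with ATP at an EC80 level; 0% = agonist EC80 plus vehicle and 100% = vehicle without agonist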
TAAR1 antag conf – confirmation of human TAAR1 antagonists. shares compounds with TAAR1 antagonist. TAAR1-expressing cells, fluorescence antagonist read-out. inhibition, % at 3 µM. hit rate 40% among 2,400. AID 651785; in the data active = inhibition above about 49%;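 note: CHO-Ga16 host cells challenged with agonist PEA near its EC80; 0% = agonist at EC80 plus vehicle and 100% = vehicle with no agonist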
Ga16 ag counter-1 – nonselective Ga16 agonism, counter-screen | AID 651953 | hit rate 18% among 2,400 | Ga16-expressing cells, calcium fluorescence, agonist counterscreen | activation, % at 3 µM | shares compounds with TAAR1 antagonist; in the data active = activation above about 12%;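 note: 0% = vehicle wells and 100% = saturating stimulus response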
TAAR1 ag count – TAAR1 agonism, antagonist counter-screen | shares compounds with TAAR1 antagonist | hTAAR1 cell line, fluorescence activation, agonist mode | activation, % at 3 µM | hit rate 2% among 2,400 | AID 651955; in the data active = activation above about 37%;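 note: CHO cells stably expressing TAAR1 with calcium dye readout; 0% = DMSO vehicle and 100% = full agonist response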
TAAR1 ag confirm – human TAAR1 agonism, confirmed. shares compounds with TAAR1 ag. CHO RD-HGA16 TAAR1, Fluo-8 calcium fluorescence; scaled: DMSO 0%, maximal phenethylamine 100%. activation, % at 3 µM. hit rate 82% among 2,400;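 active = activation above a cutoff set at the run's mean compound activation plus 3 SD, cut at about 39% in these data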
Ga16 ag counter-2 – nonselective agonism, TAAR1 counter-screen; activation, % at 3 µM; hit rate 50% among 2,400; shares compounds with TAAR1 ag; CHO-Ga16 parental, Fluo-8 calcium fluorescence; normalized to maximal ATP response, DMSO zero;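 active = activation above the run cutoff, the mean activation over all tested wells plus 3 SD, cut at about 12% in these data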;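 note: 0% = DMSO wells and 100% = maximal ATP response on the peak over basal ratio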
TAAR1 desensitize – counter-screen for human TAAR1 agonists: agonists that desensitize TAAR1 | shares compounds with TAAR1 ag | CHO RD-HGA16 hTAAR1, Fluo-8 calcium, beta-PEA response inhibition | inhibition, % at 3 µM | hit rate 46% among 2,400 | AID 651951;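 active = inhibition above the run cutoff, the mean inhibition of all test compounds plus 3 SD, cut at about 49% in these data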;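 note: beta-PEA stimulus applied at its EC80; loss of beta-PEA calcium signal after compound pretreatment read as receptor desensitization; 0% = DMSO with beta-PEA at EC80 and 100% = DMSO alone without agonist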
Ga16 antag count – nonselective Ga16 antagonism, counter-screen. shares compounds with TAAR1 ag. CHO-Ga16 ATP-induced calcium, Fluo-8 fluorescence. inhibition, % at 3 µM. hit rate 39% among 2,400;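 active = inhibition above the plate's mean compound inhibition plus 3 SD, computed per plate, cut at about 22% in these data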;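 note: 0% = EC80 ATP with DMSO and 100% = DMSO wells without ATP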
* = called active by the depositor; . = not tested or not shown. Rows were chosen to be rich in hits. Some 4.5% of all compounds tested hit in one or more screens of this group. Cut-off read from the data, not from the text of the source, unless noted: active = inhibition above about 22%; inactive = the rest.

SMILES	OX1R antag-1	TAAR1 antagonist	OX1R antag-2	GPR7 antagonist	TAAR1 ag	CHO parental Ca	GPR7 antag cf	MCHR1 antagonist	TAAR1 ag confirm	Ga16 ag counter-2	TAAR1 desensitize	Ga16 antag count	others
O=C(CNS(=O)(=O)c1ccc([N+](=O)[O-])cc1)N/N=C\c1ccc(O)cc1	7	68*	7	41*	68*	6	46*	34*	101*	39*	89*	63*
COc1cc(-c2n[nH]c(=S)n2/N=C/c2cccn2C)cc(OC)c1OC	77*	71*	2	80*	138*	29	88*	74*	139*	113*	97*	79*
Cc1ccc(C(=O)CSC2=C(C#N)C(c3ccco3)CC(=O)N2)c(C)c1 (stereo unspecified)	36	30	13	41*	74*	20	71*	64*	48*	25*	40	24*	OX1R Fluo8 conf=39*;CHO Ca triplic=10
C[C@@H]1CN(c2ccc(N3CCN(C(=O)OC(C)(C)C)C[C@@H]3C)cc2C#N)CCN1Cc1ccccc1	.	30	.	.	-1	.	.	.	.	.	.	.
Cc1c(C(=O)N2CCN(Cc3ccc4c(c3)OCO4)CC2)sc2ncnc(N3CCN(c4ccccc4F)CC3)c12	-13	77*	8	75*	4	-12	55*	82*	.	.	.	.	nonsel antag count=34*;TAAR1 antag conf=50*;Ga16 ag counter-1=8;TAAR1 ag count=5
Cc1nc(NC(=O)C(C)(C)C)sc1-c1nc(N)sc1-n1cc(-c2ccccc2)nn1	.	-12	.	.	-1	.	.	.	.	.	.	.
O=C(NC1CCCc2ccccc21)c1cccc(S(=O)(=O)N2CCN(c3ccccc3)CC2)c1 (stereo unspecified)	17	-5	4	45*	47*	-1	62*	43*	30	11	26	21*
CC(C)Cn1c(O)c(N=NC(=O)c2cccc(S(=O)(=O)N3CCCCC3)c2)c2ccccc21	-26	-7	16	0	-1	-20	.	.	.	.	.	.
CC(/C=N\NC(=O)Cn1c(C)nc2ccccc21)=C\c1ccccc1	25	18	39	-12	5	17	.	.	.	.	.	.

Screens as filed in PubChem BioAssay.
